From paper PMC6641930 (ACS Omega, 2017)
Values joined by “and” are separate entries in the source; they are usually repeats but may differ in a detail not shown here. Equal entries are not always repeated. Where two headings read alike, the source gives them in different places.

Assays:
Aβ1-42 fibrils [1] = biological target: T1, Aβ1-42 fibrils (Homo sapiens, UniProt P05067); assay: Fluorescence emission of probe bound to Aβ1-42 fibrils; type: binding; conditions: PBS buffer pH 7.5; for Int: fold increase in fluorescence intensity upon binding to Aβ1-42 fibrils: 5 μM fibrils (monomer basis) + 1 μM probe, versus free probe
T1 sequence (P05067 672-713): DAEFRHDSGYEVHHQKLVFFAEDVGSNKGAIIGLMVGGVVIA
In short: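 Recombinant Aβ1-42 (extra N-terminal Met), solubilised in 6 M GuHCl and gel-filtered into PBS pH 7.5. […] Probe (1.0 μM, from DMSO stock) mixed with 5 μM fibrils or freshly dissolved monomer (monomer basis) in PBS pH 7.5. Emission spectra at 330 nm excitation, identical settings.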

native TTR [2] = biological target: T2, native TTR (Homo sapiens, UniProt P02766); assay: Fluorescence emission of probe with native TTR; type: binding; conditions: 5 μM native TTR + 1 μM probe; for emission peaks of probe bound to native TTR: excitation 330 nm; for fluorescence intensity increase upon binding to native TTR: versus probe in buffer
In short: (§1)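 Probe (1.0 μM final, from DMSO stock) is read free in buffer or with 5 μM native protein (monomer basis). Buffers are HOAc/NaAc pH 3.0 or PBS pH 7.5. Aβ1-42 is recombinant with an extra N-terminal Met, freshly gel-filtered monomer in PBS pH 7.5. Spectra are recorded at 330 nm excitation, 350–600 nm emission, with identical instrument settings.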

Fluorescence lifetime = type: physicochemical; conditions: A: degassed methanol, [probe] = 5 μM
In short: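 TCSPC decays of 5 μM probe in argon-degassed methanol, excited at 337 nm and monitored at each emission maximum at room temperature. Instrument response is determined with a fibril solution. Decays are fitted to a sum of exponentials, with fit quality judged by χ2, residual distribution and residual autocorrelation. Average lifetime is calculated from amplitudes and lifetimes. Lifetime uncertainty is within 10%.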

TTR fibrils [3] = biological target: T3, TTR fibrils (Homo sapiens, UniProt P02766); assay: Fluorescence emission of probe bound to TTR fibrils; type: binding; conditions: 5 μM fibrils + 1 μM probe; pH 3.0; excitation 330 nm
In short: (§2)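 Fibrils made from pH 3.0 (TTR: purified WT TTR in 50 mM NaAc/100 mM NaCl; bovine insulin or hen lysozyme: 200 μM in 25 mM HCl pH 1.6 at 65 °C, then dialysed into NaAc/NaCl pH 3.0). 1.0 μM probe from DMSO stock mixed with 5 μM fibrils (monomer basis) in HOAc/NaAc pH 3.0. Excitation 330 nm, emission 350–600 nm. Fold increase taken relative to free probe in buffer.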

native Aβ1-42 = native Aβ1-42 (Homo sapiens, UniProt P05067); assay: Fluorescence emission of probe with freshly dissolved native Aβ1-42; type: binding; conditions: 5 μM native Aβ1-42 + 1 μM probe; PBS buffer
Sequence of native Aβ1-42 (P05067 672-713): as above
In short: as §1

insulin fibrils [4] = biological target: T4, insulin fibrils (Bos taurus, UniProt P01317); assay: Fluorescence emission of probe bound to insulin fibrils; type: binding, Bovine; conditions: pH 3.0; for Int: fold increase in fluorescence intensity upon binding to insulin fibrils: 5 μM fibrils (monomer basis) + 1 μM probe, versus free probe; for λem2: emission maxima of probe bound to insulin fibrils: 5 μM fibrils + 1 μM probe, excitation 330 nm
T4 sequence (P01317 25-54 limits assumed): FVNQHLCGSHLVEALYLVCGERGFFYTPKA
T4 sequence (P01317 85-105 limits assumed): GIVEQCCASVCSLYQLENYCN
In short: as §2

lysozyme fibrils [5] = biological target: T5, lysozyme fibrils (Gallus gallus, UniProt P00698); assay: Fluorescence emission of probe bound to lysozyme fibrils; type: binding, chicken; conditions: pH 3.0; for Int: fold increase in fluorescence intensity upon binding to lysozyme fibrils: 5 μM fibrils (monomer basis) + 1 μM probe, versus free probe; for λem2: emission maxima of probe bound to lysozyme fibrils: 5 μM fibrils + 1 μM probe, excitation 330 nm
T5 sequence (P00698 19-147): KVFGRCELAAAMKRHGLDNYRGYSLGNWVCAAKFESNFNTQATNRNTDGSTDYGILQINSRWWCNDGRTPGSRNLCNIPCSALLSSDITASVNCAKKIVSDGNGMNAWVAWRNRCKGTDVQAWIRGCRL
In short: as §2

Aβ1-42 fibrils [6] = biological target: T1, Aβ1-42 fibrils; assay: Titration of Aβ1-42 fibrils on a fixed probe concentration; type: binding
In short: (§3)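 Fibrils (0–20 μM, monomer basis) are titrated onto fixed probe: 1 μM, or 0.5 μM for Aβ1-42 fibrils. Buffers are pH 3.0 for TTR, insulin and lysozyme, and PBS pH 7.5 for Aβ1-42 (10 μM, 37 °C, 24 h quiescent). Samples equilibrate 30 min at room temperature. Excitation 330 nm, emission 350–700 nm. Kd comes from a one-site nonlinear fit with fixed Bmax correcting for unbound probe. SD is from two independent binding series.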

lysozyme fibrils [7] = biological target: T5, lysozyme fibrils; assay: Titration of lysozyme fibrils on a fixed probe concentration; type: binding, chicken
In short: as §3

insulin fibrils [8] = biological target: T4, insulin fibrils; assay: Titration of insulin fibrils on a fixed probe concentration; type: binding, Bovine
In short: as §3

[9] = UV-vis absorption and fluorescence spectra in methanol; type: physicochemical; conditions: for λmax (em): excitation 330 nm, [probe] = 20 μM; for ε: four concentrations
In short: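 Absorption is read in methanol in a 1 cm quartz cuvette at room temperature, at 20 μM and at four concentrations (50–5 μM, or 10–2 μM for one probe) for ε. Fluorescence of 20 μM probe in methanol uses 330 nm excitation, 350–600 nm emission and 1 nm resolution.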

Aβ1-42 fibrils [10] = biological target: T1, Aβ1-42 fibrils; assay: Fluorescence lifetime; conditions: for τavg (average fluorescence lifetime): B: bound to Aβ1-42 fibrils in PBS buffer pH 7.5, [probe] = 5 μM; for τavg (average fluorescence lifetime) / λem1 (emission wavelength of decay) / τ1: [fibrils] = 20 μM; for λem1 (emission wavelength of decay) / τ1: [probe] = 5 μM
In short: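 Time-correlated single photon counting on 5 μM probe with 20 μM Aβ1-42 fibrils (monomer basis) in PBS pH 7.5 at 25 °C, not degassed. Excitation 337 nm; decay recorded at the bound-probe emission maximum. Instrument response is measured with fibril solution. Multi-exponential fits are judged by χ2 and residuals. Uncertainty is within 10%.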

TTR fibrils [11] = biological target: T3, TTR fibrils; assay: Titration of TTR fibrils on a fixed probe concentration; type: binding
In short: as §3

native TTR [12] = biological target: T2, native TTR; assay: Saturation binding of native TTR to probe
[13] = Emission maximum of free probe in buffer; type: physicochemical; conditions: HOAc/NaOAc buffer pH 3.0 or PBS buffer pH 7.5
In short: as §1

TTR fibrils [14] = biological target: T3, TTR fibrils; conditions: two separate binding events, cited from earlier work
[15] = B: bound to Aβ1-42 fibrils in PBS buffer

SMILES	Int: fold increase in fluorescence intensity upon binding to Aβ1-42 fibrils (Aβ1-42 fibrils [1]) [fold]	emission peaks of probe bound to native TTR (native TTR [2])	fluorescence intensity increase upon binding to native TTR (native TTR [2])	α1 (normalized pre-exponential factor) (Fluorescence lifetime)	λem1 (emission wavelength of decay) (Fluorescence lifetime) [nm]	τavg (average fluorescence lifetime) (Fluorescence lifetime) [ns]	λem2: emission maxima of probe bound to TTR fibrils (TTR fibrils [3])	fluorescence / binding with freshly prepared native Aβ1-42 (native Aβ1-42)	Int: fold increase in fluorescence intensity upon binding to insulin fibrils (insulin fibrils [4]) [fold]	λem2: emission maxima of probe bound to insulin fibrils (insulin fibrils [4])	Int: fold increase in fluorescence intensity upon binding to lysozyme fibrils (lysozyme fibrils [5]) [fold]	λem2: emission maxima of probe bound to lysozyme fibrils (lysozyme fibrils [5]) [nm]	Kd (Aβ1-42 fibrils [6]) [nM]	Kd (lysozyme fibrils [7]) [nM]	Kd (insulin fibrils [8]) [nM]	Stokes shift [9] [nm]	λmax (abs) [9] [nm]	λmax (em) [9] [nm]	ε [9]	α1 (normalized pre-exponential factor) (Aβ1-42 fibrils [10]; [15])	also measured
Oc1ccc(/C=C/c2ccc3cc4ccccc4cc3c2)cc1O [Compound 4, (E)-4-(2-(anthracen-2-yl)vinyl)benzene-1,2-diol]	10.3	449 nm and 476 nm	about 6.1 fold	1	475	4.23	451 nm and 475 nm	Neither 2, 4, or 5 fluoresced appreciably	91.4	451 nm and 471 nm	37.5	451	1600 ± 100	2800 ± 400	3700 ± 600	148	335	483	27 070 L·M^–1 cm^–1	0.38	τ1 (Fluorescence lifetime; excitation 337 nm): 4.23 ns; α2 (normalized pre-exponential factor) (Aβ1-42 fibrils [10]; [15]): 0.62; τ2 (Aβ1-42 fibrils [10]; [15]): 6.06 ns; τavg (average fluorescence lifetime) (Aβ1-42 fibrils [10]): 5.7 ns and 5.73 ns; λem1 (emission wavelength of decay) (Aβ1-42 fibrils [10]; [15]): 460 nm; τ1 (Aβ1-42 fibrils [10]; [15]): 0.64 ns; Kd (TTR fibrils [11]): 7400 ± 500 nM
Oc1ccc(/C=C/c2cc3ccc4cccc5ccc(c2)c3c45)cc1O [Compound 5, (E)-4-(2-(pyren-2-yl)vinyl)benzene-1,2-diol]	11.1	420 nm and 445 nm and 475 nm	15.8 fold	0.77	425	19.11	420 nm and 445 nm and 475 nm	Neither 2, 4, or 5 fluoresced appreciably	23.2	420 nm and 445 nm and 475 nm	8.9	420	1300 ± 100	1600 ± 300	2300 ± 400	78	337	415	47 668 L·M^–1 cm^–1	0.11	λem2: emission maxima of probe bound to Aβ1-42 fibrils (Aβ1-42 fibrils [1]; 5 μM fibrils + 1 μM probe, excitation 330 nm): ~421 nm; Kd (native TTR [12]): 200 ± 10 nM; λem1: emission maxima of probes in buffer [13]: 420 nm; α2 (normalized pre-exponential factor) (Fluorescence lifetime): 0.23; τ2 (Fluorescence lifetime): 29.30 ns; α2 (normalized pre-exponential factor) (Aβ1-42 fibrils [10]; [15]): 0.42; α3 (normalized pre-exponential factor) (Aβ1-42 fibrils [10]; [15]): 0.47; τ2 (Aβ1-42 fibrils [10]; [15]): 8.89 ns; τ3 (Aβ1-42 fibrils [10]; [15]): 34.70 ns; τavg (average fluorescence lifetime) (Aβ1-42 fibrils [10]): 29.8 ns and 29.76 ns; λem1 (emission wavelength of decay) (Aβ1-42 fibrils [10]; [15]): 430 nm; τ1 (Aβ1-42 fibrils [10]; [15]): 0.83 ns; Kd (TTR fibrils [11]): 6000 ± 300 nM
Oc1ccc(/C=C/c2cccc3ccccc23)cc1O [Compound 1, (E)-4-(2-(naphthalen-1-yl)vinyl)benzene-1,2-diol]																					Kd (TTR fibrils [14]; read-out: Kd1, TTR fibrils (high-affinity binding site)): 110 nM; Kd (TTR fibrils [14]; read-out: Kd2, TTR fibrils): > 10000 nM
